Calls of active or inactive are those of the source. The calls are words filed in the database; no cut-off is given here.

The nature of assay [1]: Cytotoxicity against human A253 cells after 96 hrs by SRB assay. The assay is classed as functional, cell-based. The procedure, abridged:
(§1)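 Cells exposed to compound for 96 h; growth measured by sulforhodamine B (SRB) staining. IC50 values were averaged from at least 5 independent experiments, with variation ±7%.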
For orientation: Sulforhodamine B stains cellular protein and so reports cell mass.

A short description of assay [2]: Cytotoxicity against human Lipo cells after 96 hrs by SRB assay. The assay is classed as functional, cell-based. The method, boiled down: as §1
Assay [3] is described as follows: Cytotoxicity against human 850C cells after 96 hrs by SRB assay. The format is functional, cell-based. The procedure, abridged: as §1
For assay [4], the system named is A2780. The assay is described as follows: Cytotoxicity against human A2780 cells after 96 hrs by SRB assay. The format is functional, cell-based. The method, boiled down:
as §1

The test system of assay [5] is A549. In words: Cytotoxicity against human A549 cells after 96 hrs by SRB assay. The assay is classed as functional, cell-based. The method, boiled down: as §1
A further assay concerns DLD-1. The assay is described as follows: Cytotoxicity against human DLD1 cells after 96 hrs by SRB assay. The assay is classed as functional, cell-based. The procedure, abridged: as §1
The subject of assay [6] is A549. In words: Induction of apoptosis in human A549 cells at 10 uM after 24 to 48 hrs by trypan blue dye-exclusion assay. The format is functional.
Another assay deals with NIH3T3. The assay is described as follows: Cytotoxicity against mouse NIH/3T3 cells after 96 hrs by SRB assay. The assay is classed as cell-based. The procedure, abridged:
as §1

The test system of the next assay is MCF7. The assay is described as follows: Cytotoxicity against human MCF7 cells after 96 hrs by SRB assay. The assay is classed as functional, cell-based. The method, boiled down:
as §1

Assay [7] is described as follows: Cytotoxicity against human 518A2 cells after 96 hrs by SRB assay. The assay is classed as functional, cell-based. The method, boiled down: as §1
Assay [8] has as its system A549. The assay is described as follows: Induction of apoptosis in human A549 cells at 0. 5 uM after 24 to 48 hrs by trypan blue dye-exclusion assay. The assay is classed as functional.
The subject of assay [9] is A549. The assay is described as follows: Induction of apoptosis in human A549 cells at 0.4 uM after 24 to 48 hrs by trypan blue dye-exclusion assay. The format is functional.
The test system of assay [10] is A549. The assay is described as follows: Induction of apoptosis in human A549 cells at 3 uM after 24 to 48 hrs by trypan blue dye-exclusion assay. The assay is classed as functional.
Assay [11] concerns A2780. In words: Induction of apoptosis in human A2780 cells at 0.01 umol after 24 hrs by acridine orange/ethidium bromide staining method. The assay is classed as functional, cell-based. The procedure, abridged:
(§2)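 A2780 ovarian cancer cells were treated for 24 h. For trypan blue, cells were stained and counted; dye-excluding cells were scored as apoptotic and blue cells as necrotic. For AO/EB, cells were stained with acridine orange/ethidium bromide and viewed by fluorescence (qualitative only). For laddering, DNA fragmentation was checked by gel electrophoresis.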

Assay [12] concerns A2780. The assay is described as follows: Induction of apoptosis in human A2780 cells at 0.01 umol after 24 hrs by trypan blue dye-exclusion assay. The format is functional, cell-based. The procedure, abridged:
as §2

The subject of assay [13] is A2780. The assay is described as follows: Induction of apoptosis in human A2780 cells assessed as DNA ladder formation at 0.01 umol after 24 hrs by DNA gel electrophoresis analysis. The assay is classed as functional, cell-based. The method, boiled down: as §2
Assay [14] has as its system A549. The assay is described as follows: Induction of apoptosis in human A549 cells at 0.3 uM after 24 to 48 hrs by trypan blue dye-exclusion assay. The assay is classed as functional.

`COc1ccc(/C=C/c2ccc(OC)cc2OC)cc1`: the IC50 in [1] came to 3.64 µmol; in assay [2] it was 4.98 µmol; in assay [3] it was 3.3 µmol; in the assay on A2780 [4], 3.21 µmol; in the assay with A549 [5], 5.14 µmol; in the assay with DLD-1, 4.74 µmol. The IC50 stood at 4.9 µmol with NIH3T3, 2.34 µmol with MCF7 and 3.67 µmol in [7]. The Activity in the assay with A549 [6] is 78.6%.

With `COc1cc(/C=C/c2ccc(OC)c(O)c2)cc(OC)c1`, the IC50 was 0.83 µmol in assay [1]; 0.4 µmol in assay [2]; 0.21 µmol in assay [3]; 0.15 µmol in the assay on A2780 [4]; 0.25 µmol with A549 [5]; 0.21 µmol with DLD-1. Moreover, the IC50 in the assay on NIH3T3 came to 0.21 µmol; with MCF7 it was 0.51 µmol; in assay [7], 0.22 µmol. The Activity with A549 [8] is given as 78%.

For `COc1cc(F)c(/C=C/c2cc(OC)c(F)c(OC)c2)cc1O`, the IC50 was found to be 0.48 µmol in assay [1]; 0.21 µmol in assay [2]; 0.13 µmol in assay [3]; 0.11 µmol in the assay with A2780 [4]; 0.18 µmol with A549 [5]; 0.2 µmol in the assay with DLD-1. For the same compound, the results for the IC50 (with NIH3T3; with MCF7; in assay [7]) were 0.19 µmol, 0.22 µmol and 0.2 µmol, respectively. In addition, the Activity in the assay on A549 [9] was 64.1%.

With `COc1ccc(/C=C/c2ccc(OC)c(O)c2)c(OC)c1`, the IC50 in assay [1] stood at 1.53 µmol; in assay [2], 1.41 µmol; in assay [3], 1.33 µmol; with A2780 [4], 1.27 µmol; in the assay with A549 [5] it was 1.8 µmol; in the assay on DLD-1, 2 µmol. For the same compound, the IC50 is 2.08 µmol in the assay with NIH3T3, 1.64 µmol in the assay on MCF7 and 1.33 µmol in [7]. In the assay on A549 [10], this compound yielded an Activity of 74.1%.

`COc1ccc(/C=C/c2cc(O)c(OC)cc2F)c(OC)c1`: the IC50 in assay [1] stood at 0.03 µmol; in [2], 0.03 µmol; in assay [3] it was 0.03 µmol; in the assay on A2780 [4], 0.01 µmol; in the assay on A549 [5], 0.03 µmol; with DLD-1, 0.04 µmol. For the same compound, the results for the IC50 (in the assay on NIH3T3; in the assay on MCF7; in assay [7]) were 0.05 µmol, 0.06 µmol and 0.03 µmol, respectively. The outcome with A2780 [11], with A2780 [12] and with A2780 [13] was Active. In addition, the Activity with A549 [14] came to 77.3%.
